Assay results taken from ChEMBL document CHEMBL1157863, “Synthesis and antiviral activity of new acrylamide derivatives containing 1,2,3-thiadiazole as inhibitors of hepatitis B virus replication” (Eur J Med Chem, 2010).
Values after ≈ are worked out from the molar mass of the structure shown.

Legend:
Hepatitis B virus [1] = test: Antiviral activity against HBV infected in HepG2(2.2.15) cells assessed as inhibition of viral surface antigen secretion after 8 days by radio immunoassay; type: functional, organism-based
Summary of the method: (§1)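 Confluent 2.2.15 cultures were dosed at several concentrations in RPMI 1640 with 2% FBS, with fresh medium and compound each day for 8 days and untreated cell controls. HBsAg and HBeAg secreted into the supernatant were quantified by radioimmunoassay kits.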

[2] = Cytotoxicity against human HepG2(2.2.15) cells after 9 days by neutral red dye uptake assay; conditions: read-out: TC50
Hepatitis B virus [3] = test: Antiviral activity against HBV infected in HepG2(2.2.15) cells assessed as inhibition of viral DNA replication after 8 days by dot blot hybridization
[4] = Selectivity index, ratio of TC50 for human HepG2(2.2.15) cells to IC50 for Hepatitis B virus DNA replication; type: toxicity
[5] = Selectivity index, ratio of TC50 for human HepG2(2.2.15) cells to IC50 for Hepatitis B virus early antigen secretion; type: toxicity
Hepatitis B virus [6] = test: Antiviral activity against HBV infected in HepG2(2.2.15) cells assessed as inhibition of viral early antigen secretion after 8 days by radio immunoassay; type: functional, organism-based; conditions: HepG2 2.2.15, 192 h; summary of the method: as §1
[7] = Hepatitis B virus, HepG2 2.2.15, 192 h, read-out: IC50

In the case of `Nc1ccn([C@@H]2CS[C@H](CO)O2)c(=O)n1` [LAMIVUDINE], the IC50 (Hepatitis B virus [1]) is reported as “Not Active”, the CC50 at 216 h [2] is reported as 962 µg/mL (≈ 4190 µM) and the IC50 (Hepatitis B virus [3]; [7]) is reported as 14.8 µg/mL (≈ 64.6 µM). The selectivity ratio [4] was 65.
In the case of `Cc1nnsc1C(=O)N/C(C(=O)N1CCCCC1)=C(\Br)c1ccccc1`, the IC50 (Hepatitis B virus [1]) is reported as “Not Active”, the CC50 at 216 h [2] is reported as 111 µg/mL (≈ 255 µM) and the IC50 (Hepatitis B virus [3]; hepg2 2.2.15) is reported as “Not Active”.
For `CCN(CC)C(=O)/C(NC(=O)c1ccccc1)=C(/Br)c1snnc1C`, the IC50 (Hepatitis B virus [1]) was “Not Active”, the CC50 at 216 h [2] was 86.2 µg/mL (≈ 204 µM) and the IC50 (Hepatitis B virus [3]; hepg2 2.2.15) was “Not Active”.
In the case of `Cc1nnsc1/C=C(/NC(=O)c1ccccc1)C(=O)N1CCCCC1`, the IC50 (Hepatitis B virus [1]) is reported as “Not Active”, the CC50 at 216 h [2] is reported as 231 µg/mL (≈ 648 µM) and the IC50 (Hepatitis B virus [3]; hepg2 2.2.15) is reported as “Not Active”.
In the case of `Cc1nnsc1C(=O)N/C(C(=O)N1CCCCC1)=C(\Br)c1ccccc1Cl`, the IC50 (Hepatitis B virus [1]) is reported as “Not Active”, the CC50 at 216 h [2] is reported as 86.2 µg/mL (≈ 184 µM) and the IC50 (Hepatitis B virus [3]; [7]) is reported as 10.4 µg/mL (≈ 22.1 µM). It also gave a selectivity ratio [4] of 8.29.
For `Cc1nnsc1C(=O)N/C(C(=O)N1CCCCC1)=C(\Cl)c1ccccc1`, the IC50 (Hepatitis B virus [1]) was “Not Active”, the selectivity ratio [5] was 5.23 and the IC50 (Hepatitis B virus [6]) was 12.3 µg/mL (≈ 31.4 µM). For the same compound, the CC50 at 216 h [2] was 64.2 µg/mL (≈ 164 µM) and the IC50 (Hepatitis B virus [3]; hepg2 2.2.15) was “Not Active”.
With `Cc1nnsc1/C(Br)=C(/NC(=O)c1ccccc1)C(=O)N1CCCCC1` the IC50 (Hepatitis B virus [1]) was “Not Active”, the CC50 at 216 h [2] was 192 µg/mL (≈ 442 µM) and the IC50 (Hepatitis B virus [3]; [7]) was 9 µg/mL (≈ 20.7 µM). It also gave a selectivity ratio [4] of 21.4.
For `Cc1nnsc1C(=O)N/C(C(=O)N1CCCCC1)=C(\Br)c1ccc(Cl)cc1`, the IC50 (Hepatitis B virus [1]) was “Not Active”, the CC50 at 216 h [2] was 17.8 µg/mL (≈ 37.9 µM) and the IC50 (Hepatitis B virus [3]; [7]) was 3.59 µg/mL (≈ 7.64 µM). It also gave a selectivity ratio [4] of 4.96.
In the case of `Cc1nnsc1/C(Cl)=C(/NC(=O)c1ccccc1)C(=O)N1CCOCC1`, the IC50 (Hepatitis B virus [1]) is reported as “Not Active”, the CC50 at 216 h [2] is reported as 577 µg/mL (≈ 1470 µM) and the IC50 (Hepatitis B virus [3]; hepg2 2.2.15) is reported as “Not Active”.
For `Cc1nnsc1C(=O)N/C(C(=O)N1CCOCC1)=C(\Br)c1snnc1C`, the IC50 (Hepatitis B virus [1]) was “Not Active”, the CC50 at 216 h [2] was 47.7 µg/mL (≈ 104 µM) and the IC50 (Hepatitis B virus [3]; hepg2 2.2.15) was “Not Active”.
In the case of `Cc1nnsc1/C(Br)=C(/NC(=O)c1ccccc1)C(=O)N1CCOCC1`, the IC50 (Hepatitis B virus [1]) is reported as “Not Active”, the CC50 at 216 h [2] is reported as 333 µg/mL (≈ 762 µM) and the IC50 (Hepatitis B virus [3]; [7]) is reported as 30.5 µg/mL (≈ 69.8 µM). For the same compound, the selectivity ratio [4] was 10.9.
